{
  "source": "ChEMBL document CHEMBL1124000",
  "about": "“N-acylphenylalanines and related compounds. A new class of oral hypoglycemic agents” (1988)",
  "note": "Where a SMILES comes first, the peptide text is derived from it.",
  "data": [
    {"test_system": "Mus musculus", "assay": "Hypoglycemic activity was determined as decrease in blood glucose at a dose 250 mg/kg in fasting mice after peroral administration.", "assay_type": "functional", "details": "route oral", "summary_of_the_method": "(§1)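 Male ICR-CD1 mice, 5 weeks old, fasted 18 h, groups of five. Given orally as a suspension in 0.5% (carboxymethyl)cellulose-0.14 M NaCl, 1 mL/kg; vehicle-treated control group run in parallel. Doses 500, 250, 100, 50, 25 and 10 mg/kg. Blood drawn from carotid 1 h after dosing; glucose measured enzymatically by glucose-oxidase-peroxidase; Student's t test (p < 0.05).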", "units": {"Decrease": "%"}, "values": [
      {"smiles": "O=C(O)[C@H]1Cc2ccccc2CN1C(=O)c1ccccc1", "Decrease": "<20"},
      {"smiles": "O=C(O)/C(=C/c1ccccc1)NC(=O)c1ccccc1", "Decrease": "<20"},
      {"smiles": "O=C(O)[C@@H]1Cc2ccccc2CN1C(=O)c1ccccc1", "Decrease": "<20"},
      {"smiles": "O=C(N[C@@H](Cc1ccccc1)C(=O)O)c1ccncc1", "Decrease": "<20"},
      {"smiles": "O=C(N[C@H](Cc1ccccc1)C(=O)O)c1ccccc1", "Decrease": "<20"},
      {"smiles": "O=C(N[C@H](Cc1ccccc1)C(=O)O)C1CCCC1", "Decrease": "<20"},
      {"smiles": "O=C(O)[C@H](Cc1ccccc1)NC(=O)[C@@H]1CCCN1C(=O)c1ccccc1", "Decrease": "<20"},
      {"smiles": "Cc1cccc(C(=O)N[C@@H](Cc2ccccc2)C(=O)O)c1", "Decrease": "<20"},
      {"smiles": "O=C(N[C@@H](Cc1ccccc1)C(=O)O)c1ccc2ccccc2n1", "Decrease": "<20"},
      {"smiles": "O=C(O)[C@H](Cc1ccccc1)NCc1ccccc1", "Decrease": "<20"},
      {"smiles": "O=C(O)[C@H](Cc1ccccc1)NC(=O)[C@H]1CCCN1C(=O)c1ccccc1", "Decrease": "<20"},
      {"smiles": "O=C(N[C@@H](Cc1ccccc1)C(=O)O)C1CCCCCC1", "Decrease": "<20"},
      {"smiles": "O=C(O)/C(=C\\c1ccccc1)NC(=O)c1ccccc1", "Decrease": "<20"},
      {"smiles": "O=C(N[C@@H](Cc1ccccc1)C(=O)O)c1cnc2ccccc2c1", "Decrease": "<20"},
      {"smiles": "O=C(N[C@@H](Cc1ccccc1)C(=O)O)c1cccnc1", "Decrease": "<20"},
      {"smiles": "O=C(N[C@@H](Cc1ccccc1)C(=O)O)c1ccc2ncccc2c1", "Decrease": "<20"},
      {"smiles": "Cc1ccccc1C(=O)N[C@@H](Cc1ccccc1)C(=O)O", "Decrease": "<20"},
      {"smiles": "O=C(N[C@@H](Cc1ccccc1)C(=O)O)c1cccc2ccccc12", "Decrease": "<20"},
      {"smiles": "CC(=O)N1CCC[C@H]1C(=O)N[C@@H](Cc1ccccc1)C(=O)O", "note": "(Ac-Pro-Phe-OH)", "Decrease": "<20"}
    ]},
    {"test_system": "Mus musculus", "assay": "Hypoglycemic activity at the lowest dose that causing 20% blood glucose decrease (fasting mice, po)", "assay_type": "functional", "details": "not given", "summary_of_the_method": "as §1", "units": {"Dose": "mg/kg"}, "values": [
      {"smiles": "O=C(N[C@@H](Cc1ccccc1)C(=O)O)c1ccccc1", "Dose": 150},
      {"smiles": "O=C(N[C@@H](Cc1ccccc1)C(=O)O)C1CCCC1", "Dose": 50},
      {"smiles": "COc1ccc(C(=O)N[C@@H](Cc2ccccc2)C(=O)O)cc1", "Dose": 100},
      {"smiles": "O=C(N[C@@H](Cc1ccccc1)C(=O)O)c1cc2ccccc2o1", "Dose": 100},
      {"smiles": "O=C(N[C@@H](Cc1ccccc1)C(=O)O)C1CC=CCC1", "note": "(some centres not stated)", "Dose": 100},
      {"smiles": "O=C(N[C@@H](Cc1ccccc1)C(=O)O)c1ccc2ccccc2c1", "Dose": 250},
      {"smiles": "O=C(N[C@@H](Cc1ccccc1)C(=O)O)C1CCCCC1", "Dose": 100},
      {"smiles": "O=C(N[C@@H](Cc1ccccc1)C(=O)O)c1ccc2c(c1)OCO2", "Dose": 100},
      {"smiles": "O=C(N[C@@H](Cc1ccccc1)C(=O)O)c1ccc2c(c1)CCC2", "Dose": 250},
      {"smiles": "CCOc1ccc(C(=O)N[C@@H](Cc2ccccc2)C(=O)O)cc1", "Dose": 100},
      {"smiles": "Cc1ccc(C(=O)N[C@@H](Cc2ccccc2)C(=O)O)cc1", "Dose": 100},
      {"smiles": "O=C(NC(Cc1ccccc1)C(=O)O)c1ccccc1", "note": "(configuration not stated)", "Dose": 500},
      {"smiles": "CCCCNC(=O)NS(=O)(=O)c1ccc(C)cc1", "note": "[TOLBUTAMIDE]", "Dose": 25}
    ]}
  ]
}
